Laboratory results: ChEMBL document CHEMBL4373706, “Discovery of Inhibitors of Aurora/PLK Targets as Anticancer Agents” (J Med Chem, 2019)
Calls of active or inactive are those of the source. The calls are words filed in the database; no cut-off is given here.

Tests used:
[1] = Oral bioavailability in Sprague-Dawley rat at 50 mg/kg administered via gastric gavage by LC-MS/MS analysis; type: ADME, organism-based; details: in vivo
[2] = Cmax in Sprague-Dawley rat at 50 mg/kg, po administered via gastric gavage by LC-MS/MS analysis; type: ADME, organism-based; set-up: dose 50 mg/kg, route oral; details: in vivo
[3] = Lipid/water partition coefficient, log D of the compound; type: physicochemical
HCT-116 [4] = assay: Inhibition of colony formation in human HCT116 cells at 10 uM incubated for 48 hrs followed by supplemented with fresh medium every 3 days for 2 weeks by crystal violet staining-based assay; type: functional, cell-based
[5] = molecular target: Cyclin-dependent kinase 6 (Homo sapiens, UniProt Q00534); assay: Binding affinity to wild-type human full-length CDK6 (M1 to A326 residues) expressed in mammalian expression system measured after 1 hr by kinomescan method; details: pooled result: one value given for 15 cell lines, strains, targets or settings
Cyclin-dependent kinase 6, sequence (Q00534 whole entry, the tested form may be a part): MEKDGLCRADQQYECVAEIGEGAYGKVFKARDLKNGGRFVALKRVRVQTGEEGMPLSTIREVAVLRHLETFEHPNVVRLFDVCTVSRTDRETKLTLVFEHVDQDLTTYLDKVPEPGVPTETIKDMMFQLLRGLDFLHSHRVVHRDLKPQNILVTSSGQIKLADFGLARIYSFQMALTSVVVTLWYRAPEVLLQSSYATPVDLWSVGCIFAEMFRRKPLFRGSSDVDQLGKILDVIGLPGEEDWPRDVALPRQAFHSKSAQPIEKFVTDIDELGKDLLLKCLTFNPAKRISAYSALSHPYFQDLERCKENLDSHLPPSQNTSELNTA

[6] = molecular target: T1, Mitogen-activated protein kinase 15 (Homo sapiens, UniProt Q8TD08); assay: Binding affinity to wild-type human partial length ERK8 (M1 to P437 residues) expressed in bacterial expression system measured after 1 hr by kinomescan method; details: pooled result: one value given for 7 cell lines, strains, targets or settings
T1 sequence (Q8TD08 whole entry): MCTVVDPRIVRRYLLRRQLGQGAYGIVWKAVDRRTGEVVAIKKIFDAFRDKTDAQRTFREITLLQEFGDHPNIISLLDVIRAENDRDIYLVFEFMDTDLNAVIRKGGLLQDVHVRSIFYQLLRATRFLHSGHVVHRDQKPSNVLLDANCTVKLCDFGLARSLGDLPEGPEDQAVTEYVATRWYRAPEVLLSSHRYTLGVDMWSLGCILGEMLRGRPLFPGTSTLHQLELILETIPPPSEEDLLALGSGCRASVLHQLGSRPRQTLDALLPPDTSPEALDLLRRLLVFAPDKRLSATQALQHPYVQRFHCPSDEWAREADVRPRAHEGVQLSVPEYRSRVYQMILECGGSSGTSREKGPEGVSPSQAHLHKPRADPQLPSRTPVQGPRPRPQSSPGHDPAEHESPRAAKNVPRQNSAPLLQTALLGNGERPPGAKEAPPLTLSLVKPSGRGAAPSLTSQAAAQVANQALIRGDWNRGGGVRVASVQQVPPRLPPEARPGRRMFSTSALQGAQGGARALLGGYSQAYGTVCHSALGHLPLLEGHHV

[7] = molecular target: Serine/threonine-protein kinase PLK3 (Homo sapiens, UniProt Q9H4B4); assay: Binding affinity to wild-type human partial length PLK3 (A42 to L334 residues) expressed in mammalian expression system measured after 1 hr by kinomescan method
Serine/threonine-protein kinase PLK3, sequence (Q9H4B4 whole entry, the tested form may be a part): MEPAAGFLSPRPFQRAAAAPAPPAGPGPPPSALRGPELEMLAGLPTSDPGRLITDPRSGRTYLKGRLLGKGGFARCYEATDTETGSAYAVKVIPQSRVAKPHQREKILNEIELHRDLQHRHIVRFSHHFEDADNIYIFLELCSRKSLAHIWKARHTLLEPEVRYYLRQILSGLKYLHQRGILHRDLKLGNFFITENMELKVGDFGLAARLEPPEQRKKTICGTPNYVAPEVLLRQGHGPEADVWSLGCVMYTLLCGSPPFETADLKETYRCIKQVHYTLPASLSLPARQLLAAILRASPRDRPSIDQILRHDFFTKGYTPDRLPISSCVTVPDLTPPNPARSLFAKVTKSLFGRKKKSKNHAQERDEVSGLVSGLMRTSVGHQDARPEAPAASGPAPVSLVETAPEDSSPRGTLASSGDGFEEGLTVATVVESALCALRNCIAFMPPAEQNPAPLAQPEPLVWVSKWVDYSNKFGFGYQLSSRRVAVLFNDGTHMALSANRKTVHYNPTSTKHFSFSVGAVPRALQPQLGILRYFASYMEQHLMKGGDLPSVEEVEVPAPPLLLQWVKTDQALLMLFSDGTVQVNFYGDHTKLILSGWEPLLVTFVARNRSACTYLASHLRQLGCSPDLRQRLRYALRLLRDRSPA
In short: (§1)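 KINOMEscan competition binding assay. A 321-kinase panel was first screened at 10 μM compound, and binding affinities were then determined for Aurora and PLK family members.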

[8] = molecular target: Serine/threonine-protein kinase PLK2 (Homo sapiens, UniProt Q9NYY3); assay: Binding affinity to wild-type human partial length PLK2 (H58 to F354 residues) expressed in mammalian expression system measured after 1 hr by kinomescan method; in short: as §1
Serine/threonine-protein kinase PLK2, sequence (Q9NYY3 whole entry, the tested form may be a part): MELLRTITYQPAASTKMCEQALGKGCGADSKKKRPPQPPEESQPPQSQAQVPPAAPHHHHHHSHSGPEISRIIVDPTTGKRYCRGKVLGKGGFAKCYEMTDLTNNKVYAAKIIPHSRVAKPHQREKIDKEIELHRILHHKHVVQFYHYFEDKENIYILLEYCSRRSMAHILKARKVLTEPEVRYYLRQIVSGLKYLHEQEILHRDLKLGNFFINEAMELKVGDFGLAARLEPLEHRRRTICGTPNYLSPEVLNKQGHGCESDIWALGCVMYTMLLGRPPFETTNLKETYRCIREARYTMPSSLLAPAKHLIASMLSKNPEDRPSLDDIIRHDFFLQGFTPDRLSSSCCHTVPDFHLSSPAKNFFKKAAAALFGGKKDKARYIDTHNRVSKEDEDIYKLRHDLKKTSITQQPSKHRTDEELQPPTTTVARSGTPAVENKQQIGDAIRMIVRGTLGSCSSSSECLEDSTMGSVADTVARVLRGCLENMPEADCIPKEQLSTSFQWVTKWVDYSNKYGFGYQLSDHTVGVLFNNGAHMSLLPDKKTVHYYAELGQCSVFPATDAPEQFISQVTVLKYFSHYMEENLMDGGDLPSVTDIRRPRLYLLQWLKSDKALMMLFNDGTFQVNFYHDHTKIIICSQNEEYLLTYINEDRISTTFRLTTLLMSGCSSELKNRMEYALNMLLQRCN

Aurora kinase C = molecular target: T2, Aurora kinase C (Homo sapiens, UniProt Q9UQB9); assay: Binding affinity to wild-type human full length AURKC (M1 to S275 residues) expressed in bacterial expression system measured after 1 hr by Kinomescan method; in short: as §1
T2 sequence (Q9UQB9 whole entry): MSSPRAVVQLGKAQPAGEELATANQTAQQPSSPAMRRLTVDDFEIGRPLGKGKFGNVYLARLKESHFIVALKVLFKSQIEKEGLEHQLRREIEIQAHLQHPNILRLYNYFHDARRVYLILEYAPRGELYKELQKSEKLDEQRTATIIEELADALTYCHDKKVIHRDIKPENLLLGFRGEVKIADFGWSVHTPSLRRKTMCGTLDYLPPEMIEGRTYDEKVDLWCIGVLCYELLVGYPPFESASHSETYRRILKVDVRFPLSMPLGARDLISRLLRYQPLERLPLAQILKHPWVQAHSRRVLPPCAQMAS

Aurora kinase B = Aurora kinase B (Homo sapiens, UniProt Q96GD4); assay: Binding affinity to wild-type human partial length AURKB (D25 to A303 residues) expressed in mammalian expression system measured after 1 hr by Kinomescan method; in short: as §1
Aurora kinase B, sequence (Q96GD4 whole entry, the tested form may be a part): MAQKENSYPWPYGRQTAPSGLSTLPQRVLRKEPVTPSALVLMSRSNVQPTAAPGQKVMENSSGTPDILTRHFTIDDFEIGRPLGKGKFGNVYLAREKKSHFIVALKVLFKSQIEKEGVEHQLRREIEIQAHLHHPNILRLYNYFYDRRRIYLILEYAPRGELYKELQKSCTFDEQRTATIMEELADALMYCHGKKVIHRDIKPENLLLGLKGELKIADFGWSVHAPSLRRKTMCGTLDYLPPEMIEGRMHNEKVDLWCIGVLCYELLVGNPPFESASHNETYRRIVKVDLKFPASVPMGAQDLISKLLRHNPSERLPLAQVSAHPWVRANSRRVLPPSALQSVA

HCT-116 [9] = assay: Cell cycle arrest in human HCT116 cells assessed as accumulation at G2/M phase at 5 uM measured after 24 to 48 hrs by propidium iodide staining-based flow cytometry (reference value: 3.37%); type: functional
HCT-116 [10] = assay: Cell cycle arrest in human HCT116 cells assessed as accumulation at G2/M phase at 10 uM measured after 24 to 48 hrs by propidium iodide staining-based flow cytometry (reference value: 3.37%); type: functional
HCT-116 [11] = assay: Cell cycle arrest in human HCT116 cells assessed as accumulation at G2/M phase at 1 uM measured after 24 to 48 hrs by propidium iodide staining-based flow cytometry (reference value: 3.37%); type: functional
HCT-116 [12] = assay: Induction of apoptosis in human HCT116 cells assessed as apoptotic cell population at 10 uM measured after 48 hrs by Annexin V-FITC/propidium iodide staining-based flow cytometry (reference value: 5.9%); type: functional
HCT-116 [13] = assay: Induction of apoptosis in human HCT116 cells measured after 48 hrs by Annexin V-FITC/propidium iodide staining-based flow cytometry; type: functional, cell-based
[14] = Half life in Sprague-Dawley rat at 50 mg/kg, po administered via gastric gavage by LC-MS/MS analysis; type: ADME, organism-based; details: in vivo
HCT-116 [15] = assay: Antiproliferative activity against human HCT116 cells measured after 48 hrs by MTT assay; type: functional, cell-based; details: HCT-116, 48 h
In short: (§2)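 Cells were exposed to a range of compound concentrations for 48 h. MTT reagent was then added and absorbance read at 490 nm. Viability was normalized to vehicle control set as 100%, from n = 3 independent experiments, and IC50 was taken from the dose–response curves.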

MCF7 = assay: Antiproliferative activity against human MCF7 cells measured after 48 hrs by MTT assay; type: functional, cell-based; details: MCF7, 48 h; in short: as §2
Calu-6 = assay: Antiproliferative activity against human Calu6 cells measured after 48 hrs by MTT assay; type: functional, cell-based; details: Calu-6, 48 h; in short: as §2
[16] = Cmax in Sprague-Dawley rat at 10 mg/kg, iv administered […] by LC-MS/MS analysis; type: ADME, organism-based; set-up: dose 10 mg/kg, route intravenous; details: in vivo
HCT-116 [17] = assay: Antitumor activity against human HCT116 cells xenografted in BALB/c mouse assessed as reduction in tumor growth at 5 mg/kg, iv administered every 3 days for 24 days measured at 3 days interval during compound dosing; type: functional, organism-based
HCT-116 [18] = assay: Antitumor activity against human HCT116 cells xenografted in BALB/c mouse assessed as reduction in tumor size at 10 mg/kg, iv administered every 3 days for 24 days measured at 3 days interval during compound dosing relative to control; type: functional; set-up: scale not given: the % may be the effect or the level left
[19] = Toxicity in BALB/c mouse xenografted with human HCT116 cells assessed as change in body weight at 1 to 5 mg/kg, iv administered every 3 days for 24 days measured post-last dose; type: organism-based; details: in vivo
HCT-116 [20] = assay: Antitumor activity against human HCT116 cells xenografted in BALB/c mouse assessed as survival rate at 1 mg/kg, iv administered every 3 days for 60 days relative to control; type: functional; details: HCT-116, iv

O=C(Nc1ccc2cc(C(=O)Nc3nccs3)ccc2c1)c1ccc(Cl)c(Cl)c1
F [1]: 65%
Cmax [2]: 25100 ng/mL
logD [3]: 4.8
inhibition (HCT-116 [4]): Active
Kd [5]: 8.02 µM
Kd [6]: 5.32 µM
Kd [7]: 456 nM
Kd [8]: 272 nM
Kd (Aurora kinase C): 289 nM
Kd (Aurora kinase B): 78 nM
Activity (HCT-116 [9]): 10.06%
Activity (HCT-116 [10]): 29.66%
Activity (HCT-116 [11]): 7.51%
Activity (HCT-116 [12]): 91.4%
Activity (HCT-116 [13]): Dose-dependent effect
half-life [14]: 708 min
IC50 (HCT-116 [15]): 400 nM
IC50 (MCF7): 2300 nM
IC50 (Calu-6): 5.3 µM
Cmax [16]: 78.5 µg/mL
Activity (HCT-116 [17]): Active
Activity (HCT-116 [18]): 75%
Activity [19]: Non-Toxic
survival at 1 mg/kg (HCT-116 [20]): > 25%
